# Measured values published in ChEMBL document CHEMBL3872205, “Design, synthesis and evaluation of novel potent angiotensin II receptor 1 antagonists” (Eur J Med Chem, 2016).
# Key:
# [1] = MRT (0 to 72 hrs) in Wistar rat Heart at 15 mg/kg, po by HPLC analysis; assay type: ADME, organism-based
# In short: (§1)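 Tissue distribution in male Wistar rats given oral 10, 15 or 30 mg/kg; heart, liver, spleen, lung, kidney and brain collected predose and 0.5–72 h post-dose (n = 6 per time). Tissue rinsed in saline, homogenised 0.25 g/1 mL saline, methanol extraction, dried under nitrogen, reconstituted in methanol. Analysis by reverse-phase C18 HPLC, acetonitrile/water 60:40, 1.0 mL/min, ambient temperature.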
# [2] = Half life in Wistar rat spleen at 30 mg/kg, po by HPLC analysis; assay type: ADME, organism-based; in short: as §1
# [3] = MRT (0 to infinity) in Wistar rat liver at 15 mg/kg, po by HPLC analysis; assay type: ADME, organism-based
# In short: (§2)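 Male Wistar rats (180 ± 20 g) received a single oral dose of 10, 15 or 30 mg/kg. Tissues were collected at 0, 0.5, 1, 2, 4, 6, 8, 12, 24, 48 and 72 h (n = 6 per point). Samples of 0.25 g were rinsed, then homogenized in saline (0.25 g/1 mL) and centrifuged at 10,000 × g. Supernatant was methanol-extracted, dried under nitrogen at 50 °C and reconstituted in methanol. Analysis was by C18 HPLC (acetonitrile 60% / water 40%, 1.0 mL/min).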
# [4] = Cmax in Wistar rat plasma at 15 mg/kg, po by HPLC analysis; assay type: ADME, organism-based; design: dose 15 mg/kg, route oral
# [5] = MRT (0 to 72 hrs) in Wistar rat liver at 10 mg/kg, po by HPLC analysis; assay type: ADME, organism-based; in short: as §1
# [6] = AUC (0 to infinity) in Wistar rat spleen at 10 mg/kg, po by HPLC analysis; assay type: ADME, organism-based; design: dose 10 mg/kg, time infinity, route oral
# In short: (§3)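 Wistar rats (180 ± 20 g) were dosed orally at 10, 15 or 30 mg/kg. Heart, liver, spleen, lung, kidney and brain were collected at 0–72 h (n = 6 per point). Tissue was rinsed, blotted and homogenized in saline (0.25 g/1 mL), then spun at 10,000 × g. Supernatant was methanol-extracted, dried under nitrogen at 50 °C, reconstituted in methanol and run on C18 HPLC (acetonitrile 60%/water 40%, 1.0 mL/min).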
# [7] = MRT (0 to infinity) in Wistar rat kidney at 15 mg/kg, po by HPLC analysis; assay type: ADME, organism-based; in short: as §2
# [8] = AUC (0 to 72 hrs) in Wistar rat spleen at 15 mg/kg, po by HPLC analysis; assay type: ADME, organism-based; design: dose 15 mg/kg, time < 72 hr, route oral; in short: as §3
# [9] = AUC (0 to 72 hrs) in Wistar rat plasma at 10 mg/kg, po by HPLC analysis; assay type: ADME, organism-based; design: time < 72 hr, dose 10 mg/kg, route oral
# In short: (§4)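 Male Wistar rats (180 ± 20 g, n = 6 per group) got one oral dose. Heparinized blood was taken by retro-orbital puncture before dosing and at 0.5–72 h. Plasma was spun at 4000 × g, 4 °C, 10 min, spiked with internal standard and protein-precipitated with acetonitrile. Analysis was reverse-phase C18 HPLC (0.02 mol/L KH2PO4 55%/acetonitrile 45%, 1.0 mL/min). Calibration used 0.1–10 µg/mL, peak-height ratio, weighting concentration^-2.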
# [10] = MRT (0 to infinity) in Wistar rat Heart at 15 mg/kg, po by HPLC analysis; assay type: ADME, organism-based; in short: as §2
# [11] = AUC (0 to infinity) in Wistar rat Heart at 30 mg/kg, po by HPLC analysis; assay type: ADME, organism-based; design: dose 30 mg/kg, route oral, time infinity; in short: as §3
# [12] = Half life in Wistar rat spleen at 15 mg/kg, po by HPLC analysis; assay type: ADME, organism-based; in short: as §1
# [13] = MRT (0 to 72 hrs) in Wistar rat kidney at 30 mg/kg, po by HPLC analysis; assay type: ADME, organism-based; in short: as §1
# [14] = MRT (0 to 72 hrs) in Wistar rat brain at 10 mg/kg, po by HPLC analysis; assay type: ADME, organism-based; in short: as §1
# [15] = Cmax in Wistar rat kidney at 15 mg/kg, po by HPLC analysis; assay type: ADME, organism-based; design: dose 15 mg/kg, route oral; in short: as §1
# [16] = Tmax in Wistar rat kidney at 15 mg/kg, po by HPLC analysis; assay type: ADME, organism-based; in short: as §2
# [17] = Tmax in Wistar rat liver at 30 mg/kg, po by HPLC analysis; assay type: ADME, organism-based; in short: as §2
# [18] = MRT (0 to 72 hrs) in Wistar rat plasma at 10 mg/kg, po by HPLC analysis; assay type: ADME, organism-based
# In short: (§5)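 Male Wistar rats (180 ± 20 g), 6 per dose group, each given a single oral dose. Blood was drawn by retro-orbital puncture into heparin at predose and at 0.5, 1, 2, 4, 6, 8, 12, 24, 48 and 72 h, then spun at 4000 × g and 4 °C. Plasma with internal standard was acetonitrile-precipitated, filtered and run on reverse-phase C18 HPLC (0.02 mol/L KH2PO4 55% / acetonitrile 45%, 1.0 mL/min). Calibration standards were 0.1–10 µg/mL, fitted by peak-height ratio with 1/conc² weighting.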
# [19] = Half life in Wistar rat lung at 10 mg/kg, po by HPLC analysis; assay type: ADME, organism-based; in short: as §1
# [20] = Tmax in Wistar rat kidney at 10 mg/kg, po by HPLC analysis; assay type: ADME, organism-based; in short: as §2
# [21] = Toxicity in ICR mouse assessed as mortality at 2929.69 mg/kg, ig after 2 weeks; assay type: organism-based; settings: in vivo, po
# [22] = Half life in Wistar rat liver at 10 mg/kg, po by HPLC analysis; assay type: ADME, organism-based; in short: as §1
# [23] = AUC (0 to infinity) in Wistar rat kidney at 30 mg/kg, po by HPLC analysis; assay type: ADME, organism-based; design: dose 30 mg/kg, route oral, time infinity; in short: as §3
# Mus musculus = test: Toxicity in ICR mouse assessed as untoward reaction at 1200 mg/kg, po after 2 weeks; assay type: organism-based; settings: in vivo, 336 h
# [24] = Half life in Wistar rat brain at 10 mg/kg, po by HPLC analysis; assay type: ADME, organism-based; in short: as §1
# [25] = Toxicity in ICR mouse assessed as mortality at 1200 mg/kg, ig after 2 weeks; assay type: organism-based; settings: in vivo, po
# [26] = AUC (0 to infinity) in Wistar rat plasma at 30 mg/kg, po by HPLC analysis; assay type: ADME, organism-based; design: dose 30 mg/kg, route oral, time infinity; in short: as §4
# [27] = AUC (0 to infinity) in Wistar rat plasma at 15 mg/kg, po by HPLC analysis; assay type: ADME, organism-based; design: dose 15 mg/kg, route oral, time infinity; in short: as §4
# [28] = AUC (0 to infinity) in Wistar rat Heart at 10 mg/kg, po by HPLC analysis; assay type: ADME, organism-based; design: dose 10 mg/kg, time infinity, route oral; in short: as §3
# [29] = Tmax in Wistar rat plasma at 15 mg/kg, po by HPLC analysis; assay type: ADME, organism-based; in short: as §5
# [30] = MRT (0 to infinity) in Wistar rat Heart at 10 mg/kg, po by HPLC analysis; assay type: ADME, organism-based; in short: as §2
# [31] = Tmax in Wistar rat lung at 15 mg/kg, po by HPLC analysis; assay type: ADME, organism-based; in short: as §2
# [32] = Half life in Wistar rat liver at 30 mg/kg, po by HPLC analysis; assay type: ADME, organism-based; in short: as §1
# [33] = Half life in Wistar rat Heart at 15 mg/kg, po by HPLC analysis; assay type: ADME, organism-based; in short: as §1
# [34] = Cmax in Wistar rat spleen at 15 mg/kg, po by HPLC analysis; assay type: ADME, organism-based; design: dose 15 mg/kg, route oral; in short: as §1
# [35] = AUC (0 to infinity) in Wistar rat liver at 30 mg/kg, po by HPLC analysis; assay type: ADME, organism-based; design: dose 30 mg/kg, time infinity, route oral; in short: as §3
# [36] = AUC (0 to 72 hrs) in Wistar rat kidney at 30 mg/kg, po by HPLC analysis; assay type: ADME, organism-based; design: time < 72 hr, dose 30 mg/kg, route oral; in short: as §3
smiles,measurement,setting,value
CCCCC1=NC2(CCCC2)C(=O)N1Cc1ccc2c(ccn2-c2ccccc2-c2nnn[nH]2)c1,MRT last,[1],16.9 h
same,half-life,[2],13.4 h
same,MRT inf,[3],4.77 h
same,Cmax,[4],2950 ng/mL
same,MRT last,[5],4.93 h
same,AUC(0-inf),[6],11700 ng·h/mL
same,MRT inf,[7],29.4 h
same,AUC(0-t) at 72 h,[8],11900 ng·h/mL
same,AUC(0-t) at 72 h,[9],6110 ng·h/mL
same,MRT inf,[10],23.9 h
same,AUC(0-inf),[11],8760 ng·h/mL
same,half-life,[12],7.57 h
same,MRT last,[13],24.9 h
same,MRT last,[14],8.1 h
same,Cmax,[15],210 ng/mL
same,Tmax,[16],2.33 h
same,Tmax,[17],4 h
same,MRT last,[18],7.87 h
same,half-life,[19],3.04 h
same,Tmax,[20],1.17 h
same,mortality at 336 h,[21],100%
same,half-life,[22],2.33 h
same,AUC(0-inf),[23],29400 ng·h/mL
same,Activity,Mus musculus,Non-Toxic
same,half-life,[24],2.73 h
same,mortality at 336 h,[25],0%
same,AUC(0-inf),[26],88800 ng·h/mL
same,AUC(0-inf),[27],26100 ng·h/mL
same,AUC(0-inf),[28],962 ng·h/mL
same,Tmax,[29],4.33 h
same,MRT inf,[30],12 h
same,Tmax,[31],1 h
same,half-life,[32],2.12 h
same,half-life,[33],15.8 h
same,Cmax,[34],2360 ng/mL
same,AUC(0-inf),[35],15600 ng·h/mL
same,AUC(0-t) at 72 h,[36],22400 ng·h/mL
